Measured values collected from several papers.
Lines come from different studies, so protocols differ.
Cell line: HeLa
Observed: cell growth or viability

| SMILES | assay | setting | IC50 |
| --- | --- | --- | --- |
| COc1cccc2c1C(=O)c1c(O)c3c(c(O)c1C2=O)C[C@@](O)(C(=O)CO)C[C@@H]3O[C@H]1C[C@H](N)[C@H](O)[C@H](C)O1 | MTT | 48 h | 0.18 µM |
| C(C#CCC1CCCCC1)#CCC1CCCCC1 | MTT | 24 h | 117 µg/mL |
| COc1c2c(cc3c1OCO3)[C@]13C=C[C@H](OC)C[C@H]1N(C2)C[C@H]3OC(=O)c1cccc(C)c1 | WST-1 | 48 h | > 10 µM |
| COC(=O)CN=c1scc(-c2ccccc2)n1-c1ccccc1[N+](=O)[O-] | MTT | 72 h | 6.02 µM |
| COc1cc(OC)c2c(=O)cc(-c3ccc(N(C)C)cc3)oc2c1 | MTT | 48 h | 55.7 µM |
| CC1(C)SC2C(NC(=O)C(NC(=O)C3=C(O)C(Cc4ccccc4)NC3=O)c3ccccc3)C(=O)N2C1C(=O)O (stereo not drawn) | ATP luminescence | 48 h | 122 µg/mL |
| COc1ccc2oc(C(=O)c3ccccc3)cc2c1-c1ccccc1 | – | – | > 50 µM |
| CC1CS(=O)(=O)CCN1/N=C/c1ccc([N+](=O)[O-])o1 (stereo not drawn) | – | – | 43 µM |
| COc1ccccc1C(=O)c1cc2c(-c3ccccc3)c(OC)ccc2o1 | – | – | > 50 µM |
| CCCC(O)C#CC#CC(O)CCC (stereo not drawn) | MTT | 24 h | 19.3 µg/mL |
| CC(=O)c1ccc(-c2cccc(NC(=O)CCc3cccc4c3B(O)OC4)c2)cc1 | ATP luminescence | – | 1.27 µM |
| COc1cc(OC)cc(C(=O)c2cc3c(-c4ccccc4)c(OC)ccc3o2)c1 | – | – | > 50 µM |
| COc1ccc(-c2cc(=O)c3c(OC)cc(C)cc3o2)cc1 | MTT | 48 h | 28.4 µM |
| CN(C)CCCOc1cc(NC(=O)c2cc(Cl)cc(C(=O)Nc3cc(OCCCN(C)C)c4ccccc4n3)n2)nc2ccccc12 | ATP luminescence | 72 h | 1.6 µM |
| COc1cccc2c1C(=O)c1c(O)c3c(c(O)c1C2=O)C[C@@](O)(C(=O)CO)C[C@@H]3O[C@H]1C[C@H](N)[C@H](O)[C@H](C)O1 | MTT | 72 h | 3.62 µM |
| CCCCCCC#CC#CCCCCCC | MTT | 24 h | 36 µg/mL |
| CC(=O)O[C@H](C)C(=O)CCCCC[C@@H]1NC(=O)[C@H]2CCCN2C(=O)[C@H](Cc2ccccc2)NC(=O)C(C)(C)NC1=O | XTT | – | 0.119 µM |
| CC1(C)SC2C(NC(=O)C(NC(=O)C3=C(O)C(Cc4ccc(F)cc4)NC3=O)c3ccccc3)C(=O)N2C1C(=O)O (stereo not drawn) | ATP luminescence | 48 h | 123 µg/mL |
| COc1cccc(C(=O)c2cc3c(-c4ccccc4)c(O)ccc3o2)c1 | – | – | 27 µM |
| CC(=O)O[C@H](C)C(=O)CCCCCCC(=O)Nc1ccccc1 | XTT | – | > 50 µM |
| COc1ccc(C(=O)O[C@@H]2CN3Cc4c(cc5c(c4OC)OCO5)[C@@]24C=C[C@H](OC)C[C@@H]34)cc1 | WST-1 | 48 h | > 10 µM |
| C#CCOc1ccc(C(=O)c2ccc(-c3cccc(NC(=O)CCc4cccc5c4B(O)OC5)c3)cc2)cc1 | ATP luminescence | 72 h | 4.4 µM |
| Oc1c(I)cc(I)c2cccnc12 | MTT | 48 h | > 100 µM |

| SMILES | assay | setting | IC50 |
| --- | --- | --- | --- |
| COc1ccc(-c2cc(=O)c3c(OC)cc(OC)cc3o2)cc1 | MTT | 48 h | 33 µM |
| CC1(C)S[C@@H]2[C@H](NC(=O)C(C(=O)O)c3ccccc3)C(=O)N2[C@H]1C(=O)O (stereo partly drawn) | ATP luminescence | 48 h | 76.2 µg/mL |
| Cc1ccc2c(Br)cc(Br)c(O)c2n1 | MTT | 48 h | > 150 µM |
| C#CCOc1cc(C(=O)Nc2cc(OCCN)c3ccccc3n2)nc(C(=O)Nc2cc(OCCN)c3ccccc3n2)c1 | ATP luminescence | 72 h | 5.2 µM |
| COc1cccc2c1C(=O)c1c(O)c3c(c(O)c1C2=O)C[C@@](O)(C(=O)CO)C[C@@H]3O[C@H]1C[C@H](N)[C@H](O)[C@H](C)O1 | SRB | – | 0.46 µM |
| CC1NC(=O)C(C(=O)NC(C(=O)NC2C(=O)N3C2SC(C)(C)C3C(=O)O)c2ccccc2)=C1O (stereo not drawn) | ATP luminescence | 48 h | 106 µg/mL |
| COc1cc(OC)c2c(=O)cc(-c3ccc(C(F)(F)F)cc3)oc2c1-c1c(OC)cc(OC)c2c(=O)cc(-c3ccc(C(F)(F)F)cc3)oc12 | MTT | 48 h | > 100 µM |
| NCCCOc1cc(NC(=O)c2cccc(C(=O)Nc3cc(OCCCN)c4ccccc4n3)n2)nc2ccccc12 | ATP luminescence | 72 h | 1.4 µM |
| COc1cc(C)c(-c2c(C)cc(OC)c3c(=O)cc(-c4ccc(C(F)(F)F)cc4)oc23)c2oc(-c3ccc(C(F)(F)F)cc3)cc(=O)c12 | MTT | 48 h | > 100 µM |
| O=C(O)CN1c2ccccc2Sc2ccccc21 | MTS | – | 13.2 µM |
| CC(=O)O[C@H]1C(=O)[C@@]2(C)[C@H]([C@H](OC(=O)c3ccccc3)[C@]3(O)C[C@H](OC(=O)[C@H](O)[C@@H](NC(=O)c4ccccc4)c4ccccc4)C(C)=C1C3(C)C)[C@]1(OC(C)=O)CO[C@@H]1C[C@@H]2O | MTT | 72 h | < 2 µM |
| CC(C)CC1NC(=O)C(C(=O)NC(C(=O)NC2C(=O)N3C2SC(C)(C)C3C(=O)O)c2ccccc2)=C1O (stereo not drawn) | ATP luminescence | 48 h | 69.1 µg/mL |
| COc1cc(C)c(-c2c(C)cc(OC)c3c(=O)cc(-c4ccccc4)oc23)c2oc(-c3ccccc3)cc(=O)c12 | MTT | 48 h | 11.8 µM |
| NCCOc1cc(C(=O)Nc2cc(OCCN3CCCC3)c3ccccc3n2)nc(C(=O)Nc2cc(OCCN3CCCC3)c3ccccc3n2)c1 | ATP luminescence | 72 h | 0.3 µM |
| C(C#CC1CC1)#CC1CC1 | MTT | 24 h | 14.5 µg/mL |
| COc1cc(C)cc2oc(-c3ccc(Br)cc3)cc(=O)c12 | MTT | 48 h | > 100 µM |
| Oc1c(I)cc(Cl)c2cccnc12 | MTT | 48 h | 70.2 µM |
| CC1(C)SC2C(NC(=O)C(NC(=O)C3=C(O)C(c4ccccc4)NC3=O)c3ccccc3)C(=O)N2C1C(=O)O (stereo not drawn) | ATP luminescence | 48 h | 47.6 µg/mL |
| COc1cc(C(=O)Nc2cc(OCCN3CCCC3)c3ccccc3n2)nc(C(=O)Nc2cc(OCCN3CCCC3)c3ccccc3n2)c1 | ATP luminescence | 72 h | 3.9 µM |
| COc1cc(OC)c2c(=O)cc(-c3ccc(Br)cc3)oc2c1 | MTT | 48 h | 85.8 µM |
| O=c1[nH]cc(F)c(=O)[nH]1 | – | 72 h | 0.54 µM |
| NCCOc1cc(NC(=O)c2cc(OCc3ccc(F)cc3)cc(C(=O)Nc3cc(OCCN)c4ccccc4n3)n2)nc2ccccc12 | ATP luminescence | 72 h | 9.6 µM |
